Test results from publication PMC3565064 (Analytical biochemistry, 2012).
Where two headings read alike, the source gives them in different places.

Legend:
Aβ(1–42) aggregates = Aβ(1–42) aggregates (Homo sapiens, UniProt P05067); format: binding; conditions: for ka, pseudo-first-order rate constant: DPV current decay fit, 100 mM phosphate buffer/50 mM KClO4 pH 7.4, 37 °C, average of three replicates; for t1/2, half-life: from pseudo-first-order ka
Method in brief: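 HFIP-pretreated, lyophilised Aβ(1–42) and the ferrocene-tagged peptide (20 μM) were dissolved in 100 mM phosphate/50 mM KClO₄, pH 7.4, at several peptide:Aβ ratios and held at 37 °C. DPV was recorded over 0–24 h (pulse amplitude 50 mV, width 50 ms, period 200 ms, sample width 17 ms). Points were averages of three replicates, and current–time curves were fitted to a pseudo-first-order rate law.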

[1] = Self-aggregation of the peptide incubated alone; format: physicochemical
Method in brief: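 The tagged peptide (20 μM) without Aβ was incubated at 37 °C. DPV was run in 100 mM phosphate/50 mM KClO₄, pH 7.4. For AFM, aliquots of the incubated solution were cast on mica pretreated with 10 mM NiCl₂ for 15 min, rinsed with water and dried under nitrogen. They were imaged in tapping mode over 5 μm × 5 μm fields at the stated incubation times.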

[2] = cited from earlier work

Sequence of Aβ(1–42) aggregates (P05067 672-713 limits assumed): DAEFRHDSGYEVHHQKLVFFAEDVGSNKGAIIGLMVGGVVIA

Substance | ka, pseudo-first-order rate constant (Aβ(1–42) aggregates; [Fc-KLVFFK6]:[Aβ(1–42)] 1:0.25, 20 μM Fc-KLVFFK6) | t1/2, half-life (Aβ(1–42) aggregates; [Fc-KLVFFK6]:[Aβ(1–42)] 1:0.25) [h] | ka, pseudo-first-order rate constant (Aβ(1–42) aggregates; [Fc-KLVFFK6]:[Aβ(1–42)] 1:0.5, 20 μM Fc-KLVFFK6) | t1/2, half-life (Aβ(1–42) aggregates; [Fc-KLVFFK6]:[Aβ(1–42)] 1:0.5) [h] | ka, pseudo-first-order rate constant (Aβ(1–42) aggregates; [Fc-KLVFFK6]:[Aβ(1–42)] 1:1, 20 μM Fc-KLVFFK6) | t1/2, half-life (Aβ(1–42) aggregates; [Fc-KLVFFK6]:[Aβ(1–42)] 1:1) [h] | ka, pseudo-first-order rate constant (Aβ(1–42) aggregates; [Fc-KLVFFK6]:[Aβ(1–42)] 1:2, 20 μM Fc-KLVFFK6) | t1/2, half-life (Aβ(1–42) aggregates; [Fc-KLVFFK6]:[Aβ(1–42)] 1:2) [h] | ka, pseudo-first-order rate constant (Aβ(1–42) aggregates; [Fc-KLVFFK6]:[Aβ(1–42)] 1:4, 20 μM Fc-KLVFFK6) | incubation time at which the DPV current reaches a plateau (Aβ(1–42) aggregates; all stoichiometric ratios, 20 μM Fc-KLVFFK6, 37 °C) | half-life of the conjugate formed between Fc-KLVFFK6 and the Aβ(1–42) aggregates (Aβ(1–42) aggregates; over all stoichiometric ratios of Table 1) [h] | self-aggregation, AFM of the peptide alone ([1]; 20 μM Fc-KLVFFK6 incubated alone, AFM (Figure 4 row D)) | self-aggregation, DPV current of the peptide alone ([1]; 20 μM Fc-KLVFFK6 without Aβ(1–42), 100 mM phosphate buffer/50 mM KClO4 pH 7.4, 37 °C, 24 h, steady DPV current) | self-aggregation [2]
Fc-KLVFFK6 | (1.49 ± 0.15) × 10^−4 s^−1 | 1.2919 | (1.43 ± 0.08) × 10 ^−4 s^−1 | 1.3462 | (1.26 ± 0.07) × 10 ^−4 s^−1 | 1.5278 | (1.71 ± 0.05) × 10^−4 s^−1 | 1.1257 | (1.89 ± 0.05) × 10^−4 s^−1 | about 6 h | 1.2632 ± 0.1961 | does not self-aggregate when incubated alone | does not undergo self-aggregation | 
KLVFF |  |  |  |  |  |  |  |  |  |  |  |  |  | known to self-aggregate
